# MrgX1 antagonist: blocks BAM8-22 activation of human MrgX1 receptor; Q96LB2; MRGX1-HEK293 calcium flux, Fluo-4, BAM8-22 antagonism; active compounds read low; B-score at 10 µM; 310,000 tested, 1.3% active; AID 588676;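 active = calcium-response B-score plate-corrected more than 3 library SD below zero, starting fluorescence within 5 deviations, no agonist response on first addition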;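 note: peak minus trough fluorescence over baseline after final BAM8-22 challenge near maximal dose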
# Target sequence (Q96LB2 whole entry, looked up): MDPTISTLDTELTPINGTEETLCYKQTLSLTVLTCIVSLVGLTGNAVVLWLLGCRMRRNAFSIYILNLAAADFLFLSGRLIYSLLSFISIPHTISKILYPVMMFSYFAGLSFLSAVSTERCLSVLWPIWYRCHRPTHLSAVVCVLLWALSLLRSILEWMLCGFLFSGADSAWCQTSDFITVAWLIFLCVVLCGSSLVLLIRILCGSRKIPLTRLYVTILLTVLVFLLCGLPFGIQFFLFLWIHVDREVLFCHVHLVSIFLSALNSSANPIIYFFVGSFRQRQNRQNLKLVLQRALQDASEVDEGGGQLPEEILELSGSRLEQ
# RGS4 pot: potentiators or activators of RGS4; HEK293 M3R/inducible RGS4, carbachol calcium flux Fluo4; active compounds read low; B-score at 10 µM; 310,000 tested, 0.92% active; AID 463111;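 active = B-score of the integrated calcium signal more than 4 SD below the library mean, with starting fluorescence not abnormally high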;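 note: negative B-score means reduced calcium response which marks RGS4 activation or potentiation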
#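 Material: M3R-expressing HEK293 line, RGS4 induced by doxycycline | Schedule: Overnight RGS4 induction, 30 min dye load 37 °C, 20 min compound RT | Measured by: Fluo4 fluorescence kinetic imaging of calcium | Read-out: Integrated calcium ratio converted to B score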
# RGS4 block: inhibitors of human RGS4; HEK293 M3R/RGS4 inducible, Fluo-4 calcium flux; active compounds read high; triggered by carbachol at its EC20; B-score at 10 µM; 310,000 tested, 0.45% active; AID 463165;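 active = B-score, a plate-corrected calcium signal, over three deviations above library mean, with baseline fluorescence within five deviations of library mean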;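 note: RGS4 expression induced by doxycycline in cells with stable M3 receptor; B-score is computed from the integrated fluorescence ratio over baseline after carbachol; higher B-score means a larger calcium signal and so more RGS4 inhibition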
# Target sequence (P49798 whole entry, looked up): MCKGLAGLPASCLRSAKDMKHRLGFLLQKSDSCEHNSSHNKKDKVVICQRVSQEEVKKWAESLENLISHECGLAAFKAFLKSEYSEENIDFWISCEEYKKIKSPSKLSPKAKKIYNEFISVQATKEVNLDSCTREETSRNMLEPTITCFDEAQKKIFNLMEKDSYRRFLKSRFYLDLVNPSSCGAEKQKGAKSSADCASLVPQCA
# MrgX1 allo act: human MrgX1 positive allosteric modulation, primary screen | AID 588675 | Q96LB2 | B-score at 10 µM | MrgX1-HEK293, Fluo-4 calcium flux, FDSS; active compounds read high | 310,000 tested, 0.63% active;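 active = plate-corrected calcium response at least 3 library SD above typical, normal starting fluorescence, not activating the receptor alone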;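 note: compound read alongside a low EC10 to EC30 dose of BAM8-22 agonist; peak minus trough fluorescence over baseline measured at the second addition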
# MrgX1 agonist: human MrgX1 receptor agonism, primary screen; 310,000 tested, 0.44% active; Q96LB2; MrgX1-HEK293 cells, Fluo-4 calcium fluorescence, agonist mode; active compounds read high; AID 588627; B-score at 10 µM;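 active = calcium response B-score plate-corrected fluorescence ratio at least 3 library SD, with starting fluorescence B-score inside 5 SD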
#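 Test system: Stable human MrgX1 HEK293 cell line | Schedule: Overnight plating before 1 h dye loading | Read-out basis: Baseline-normalised fluorescence change ratio, B-scored | Detection: Kinetic calcium dye fluorescence, Fluo-4 NW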
# RGS4 block valid: validation of RGS4 inhibitors | shares compounds with RGS4 block | HEK293 M3R/RGS4, carbachol calcium Fluo-4 fluorescence; carbachol added at its EC20; 0 = buffer wells, 100 = carbachol control | calcium response, % at 10 µM | 1,700 tested, 65% active;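 active = duplicate-averaged calcium response above the buffer-only control mean plus 5 SD of those controls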;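 note: integrated fluorescence ratio F max minus min over baseline F0; higher response in RGS4-induced cells means RGS4 inhibition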
# M3R Ca ctr: non-induced cell nonspecific activity of RGS4 inhibitors. HEK293 M3R non-induced, carbachol calcium Fluo-4; submaximal (EC20) carbachol stimulus; buffer wells 0%, carbachol control wells 100%. activity (percent), % at 10 µM. 1,900 tested, 20% active. shares compounds with RGS4 block. AID 493000; call rule not given here;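 note: RGS4 induction absent so cells express M3R without RGS4; higher means more calcium signal and flags a non-specific hit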
# M3R basal Ca ctr: second RGS4 inhibitor counter-screen in uninduced cells lacking carbachol; shares compounds with RGS4 block; HEK293 M3R/RGS4 non-induced, Fluo-4 calcium, no carbachol; normalised: buffer wells 0%, carbachol wells 100%; calcium response (agonist-mode artifact), % at 10 µM; 1,900 tested, 22% active; AID 493001;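 active = duplicate-averaged calcium rise in uninduced cells above buffer wells' mean plus 5 SD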
# Numbers without * were called inactive; i = inactive; / = no result given. This is a sample that favours compounds with a hit; in the whole collection about 3.5% have one here.
SMILES,MrgX1 antagonist,RGS4 pot,RGS4 block,MrgX1 allo act,MrgX1 agonist,RGS4 block valid,M3R Ca ctr,M3R basal Ca ctr
CCOC(=O)c1ccc(N2C(=O)c3n[nH]c(-c4ccco4)c3C2c2ccc([N+](=O)[O-])cc2)cc1 (stereo not drawn),i,i,i,i,i,i,i,i
Cc1cc(=O)[nH]c(-c2ccccc2OC(F)(F)F)n1,i,i,i,i,i,/,/,/
O=C(O)CCc1ccc(-c2ccccc2)o1,i,i,5.1*,i,i,5.0%*,i,i
Cc1ccc(SC(CC(=O)c2ccc(C)cc2)C(=O)O)cc1 (stereo not drawn),i,i,4.7*,i,i,8.0%*,i,i
Nc1ccccc1Sc1ccc(C(=O)c2ccccc2C(=O)O)cc1[N+](=O)[O-],i,i,i,i,i,/,/,/
Cc1cc(-c2cc(-c3ccc(Cl)cc3)nc(N)c2C#N)co1,i,i,9.8*,i,i,5.0%*,i,i
OCC(CO)(CO)N=Cc1cc(Br)ccc1O,i,i,5.8*,i,i,i,i,i
COC(=O)c1ccc(COc2ccccc2/C=C(\C#N)C(=O)Nc2c(C)cccc2C)cc1,i,i,5.6*,i,i,8.0%*,i,i
C=CCNc1ncnc2c1ncn2C1OC(CO)C(O)C1O (stereo not drawn),i,i,4.8*,i,i,18%*,67%*,i
CN(/N=C/c1cc([N+](=O)[O-])ccc1O)c1ccccc1,i,i,i,i,i,/,/,/
Cc1ncc(CO)c(/C=N/NC(=O)c2cc3c(s2)CCCC3)c1O,i,i,7.2*,i,i,102%*,78%*,35%*
O=C(Cc1cccs1)N1CCC(c2nc3c(nnn3Cc3ccccc3)c(=O)[nH]2)CC1,i,i,i,i,i,i,i,i
O=C(Nc1ccc(Cl)c(Cl)c1)c1cccnc1,i,i,i,i,i,/,/,/
CCOC(=O)/C(C#N)=C/c1cn(CCC(=O)O)nc1-c1ccc(F)cc1,i,i,i,i,i,/,/,/
O=Cc1cn(CCC(=O)O)nc1-c1cccc(Cl)c1,i,i,i,i,i,/,/,/
COc1cccc(/C=C/C(=O)c2c(O)cc(C)oc2=O)c1O,i,i,7.3*,i,i,37%*,i,i
Cc1ccccc1-n1ncc2c1CC(C)(C)CC2NC(=O)C1=CC(=O)CC(C)(C)O1 (stereo not drawn),i,i,i,i,i,/,/,/
Cc1cc2oc(C(=O)NCc3ccccc3)cc(=O)c2cc1C,i,i,i,i,i,/,/,/
CC(Nc1nc(-c2ccc(F)cc2)cs1)c1nc2cc(Cl)c(N3CCCCC3)cc2n1CCOCCO (stereo not drawn),i,i,i,i,i,i,i,i
COc1ccc(OC(=O)COc2ccc(Cl)cc2)cc1,i,i,i,i,i,/,/,/
O=C(Nc1nc(-c2cccc3ccccc23)cs1)c1cnccn1,i,i,5.5*,i,i,28%*,34%*,i
Cn1c(SCC(=O)Nc2ccc(C(N)=O)cc2)nc2c(c1=O)SCC2,i,i,i,i,i,/,/,/
CCOc1ccc(NS(=O)(=O)c2ccc(NS(=O)(=O)c3ccc(SC)cc3)cc2)cc1,-4.8*,i,5.2*,i,i,13%*,32%*,i
Cc1ccccc1C1CC(c2ccccc2OC(F)F)Nc2ncnn21 (stereo not drawn),i,i,5.3*,i,i,11%*,i,i
COc1cc(/C=C/c2[nH]c(=O)[nH]c(=O)c2[N+](=O)[O-])ccc1OCCC(C)C,i,i,i,i,i,/,/,/
SMILES,MrgX1 antagonist,RGS4 pot,RGS4 block,MrgX1 allo act,MrgX1 agonist,RGS4 block valid,M3R Ca ctr,M3R basal Ca ctr
c1ccc(Nc2nc(N3CCCCC3)nc(N3CCCCC3)n2)cc1,i,i,5.2*,i,i,26%*,i,i
CN(C)CCCn1c(SCC(=O)Nc2nc(-c3cccc(Br)c3)cs2)nc2ccccc2c1=O,i,i,i,i,i,/,/,/
Cn1c(=O)c2[nH]c(N3CCCCC3)nc2n(C)c1=O,i,i,i,i,i,/,/,/
COc1cc(NC(=O)c2cc(C)no2)cc(OC)c1OC,i,i,i,i,i,/,/,/
CCN(C(=O)COC(=O)c1cc(=O)[nH]c2ccccc12)C1CCS(=O)(=O)C1 (stereo not drawn),i,i,i,i,i,/,/,/
O=c1c(C/C=C/c2ccccc2)c(O)ccn1CCc1c[nH]c2ccccc12,i,i,5.7*,i,i,12%*,30%*,i
CCOc1ccc(NC(=O)CCC(=O)NNC(=O)Nc2ccc(Cl)cc2)cc1,i,i,i,i,i,/,/,/
Cc1cccc(OCC(=O)N/N=C\c2cn(C)c3ccccc23)c1,i,i,7.3*,i,i,i,i,i
CCOC(=O)C1CCN(Cc2nc3ccccc3c(=O)n2-c2ccc(F)cc2)CC1,i,i,5.4*,i,i,i,i,i
COc1ccc(Cl)cc1NC(=O)c1cc(-c2cc(C)ccc2O)n[nH]1,i,i,i,i,i,i,i,i
CCOc1cc(/C=C2\CN(CC)C/C(=C\c3ccc(O)c(OCC)c3)C2=O)ccc1O,i,i,12*,i,27*,48%*,36%*,12%*
O=C(NCc1ccccc1)C(c1ccccc1F)N(C(=O)c1csnn1)C1CCCC1 (stereo not drawn),i,i,i,i,i,/,/,/
CSCCC(NC(=O)c1ccccc1Cl)C(=O)OCC(=O)N1CCCC1=O (stereo not drawn),i,i,i,i,i,/,/,/
CN1CCN(C(=O)c2ccc(CNS(=O)(=O)c3ccc(F)c(Cl)c3)cc2)CC1,i,i,i,i,i,/,/,/
COc1ccccc1N1CCN(C2CCCN(C(=O)CCn3cncn3)C2)CC1 (stereo not drawn),i,i,i,i,i,/,/,/
COc1ccccc1NC(=O)c1cnc(SCC(=O)NCC2CCCO2)n(C)c1=O (stereo not drawn),i,i,5.4*,i,i,9.0%*,i,i
